E coli WT exp: growth inhibitors of E. coli BW25113 wild type. 98,000 compounds, 0.15% hits. OD600 absorbance. growth inhibition, % at 100 µM;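 active = growth inhibition above about 50% at one test dose, limit read from the data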;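 note: growth measured after 20 h incubation at 37 °C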
HePTP inhibitor: blocks human HePTP tyrosine phosphatase; P35236; recombinant HePTP phosphatase activity, OD absorbance; inhibition, % at 20 µM; 110,000 compounds, 0.64% hits; in the data active = inhibition above about 50%;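 note: plate controls were vehicle for no effect and reference inhibitor for full effect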
AP ELISA ortho: orthogonal test for alternative complement pathway inhibitors; Human serum alternative complement pathway, LPS-coated ELISA, C3 deposition; tested in compound mixtures; inhibition, % at 5 µM; 62,000 compounds, 0.08% hits; AID 1235;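 active = inhibition above 30% in each of the two pooled mixtures holding the compound, so the lower value exceeds 30%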;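 note: 0% = serum in Mg-EGTA without compound and 100% = EDTA serum blank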
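Test system: human serum complement alternative pathway, C3 deposition onto LPS / Medium: Mg2+-EGTA GVB++ buffer containing human serum at 1:15 dilution / Probe or stimulus: Plate-bound LPS / Times: 1 h at 37 °C / Signal: ELISA with HRP anti-human C3 antibody, TMB substrate, absorbance 450 nm / Measure: percent inhibition / Repeats: two pool placements per compound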
Ecoli tolC: blocks growth of E. coli BW25113 tolC mutant; 65,000 compounds, 2.2% hits; OD615; growth inhibition, % at 10 µM (by protocol);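 active = growth inhibition at or above a cutoff equal to the mean over every tested compound plus 3 SD, cut at about 60% in these data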;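 note: growth measured after 20 h incubation at 37 °C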
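test system = E. coli BW25113 ΔtolC::kan bacteria | medium = LB with kanamycin 50 µg/mL | signal = OD at 615 nm | schedule = 37 °C, 20 h exposure | evaluation = % inhibition of E. coli growth | compound dosing = one dose of 10 µM final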
PLAP act: activators of human placental alkaline phosphatase; P05187; purified PLAP enzyme, luminescent substrate read-out; stronger effect = higher value; activation fold at 20 µM; 96,000 compounds, 1.2% hits; AID 696; in the data active = activation fold above about 2
Target sequence (P05187 whole entry, looked up): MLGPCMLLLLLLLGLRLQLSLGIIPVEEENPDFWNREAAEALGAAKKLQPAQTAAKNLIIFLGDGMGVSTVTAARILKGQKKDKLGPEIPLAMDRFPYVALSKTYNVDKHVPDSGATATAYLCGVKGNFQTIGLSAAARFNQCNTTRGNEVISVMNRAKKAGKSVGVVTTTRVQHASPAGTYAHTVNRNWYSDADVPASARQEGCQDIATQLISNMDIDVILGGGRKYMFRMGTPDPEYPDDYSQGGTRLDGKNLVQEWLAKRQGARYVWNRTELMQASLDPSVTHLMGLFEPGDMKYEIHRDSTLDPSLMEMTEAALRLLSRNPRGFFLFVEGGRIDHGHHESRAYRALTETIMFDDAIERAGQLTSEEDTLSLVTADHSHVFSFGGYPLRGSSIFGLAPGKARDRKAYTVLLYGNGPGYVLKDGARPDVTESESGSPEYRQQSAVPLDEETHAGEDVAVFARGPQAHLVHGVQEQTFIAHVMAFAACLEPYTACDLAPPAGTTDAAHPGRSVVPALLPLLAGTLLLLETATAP
Numbers without * were called inactive. Most compounds without a hit are left out; they make up all but 2.3% or so of the library.

What do the screens show for `COc1ccccc1NC(=O)c1cc(-c2ccc(C)cc2C)nc2ccccc12`?
HePTP inhibitor: -7

Results for CC1=NN(C(=O)c2ccc(Cn3nc(C)c([N+](=O)[O-])c3C)cc2)C(O)(C(F)(F)F)C1 (centres undefined) ?
E coli WT exp: 6; PLAP act: 1.9

How did COCCN1C=C(C(=O)OC)C(c2ccc(OC)c(OC)c2)C(C(=O)OC)=C1 do in these assays?
E coli WT exp: -7; HePTP inhibitor: -5; AP ELISA ortho: -6; Ecoli tolC: -7; PLAP act: 1.4

Results for Cc1onc(-c2ccccc2)c1C(=O)Nc1nnc(N(C)Cc2ccccc2)s1 ?
E coli WT exp: -11; HePTP inhibitor: -5; AP ELISA ortho: -3; Ecoli tolC: 61*; PLAP act: 1.2

Results for OC(CNCC1CCCO1)Cn1c2ccc(Cl)cc2c2cc(Cl)ccc21 (centres undefined) ?
E coli WT exp: 65*; PLAP act: 1.5

What do the screens show for `O=S(=O)(Nc1nnc(-c2ccccc2)s1)c1ccc(Cl)cc1`?
E coli WT exp: 5; HePTP inhibitor: -2; AP ELISA ortho: 14; Ecoli tolC: 87*; PLAP act: 1.1

Results for COc1ccc(NC(=O)NCCN2CCN(c3cccc(Cl)c3)CC2)cc1 ?
E coli WT exp: 4; HePTP inhibitor: -9; AP ELISA ortho: 16; Ecoli tolC: -5; PLAP act: 1.2

Results for Cc1ccc(C)n1-c1cc(C(=O)O)ccc1Cl ?
HePTP inhibitor: 103*

What do the screens show for `Cc1cccc(S(=O)(=O)C(C#N)c2nc3ccccc3nc2N2CC(C)OC(C)C2)c1` (centres undefined)?
E coli WT exp: -4; HePTP inhibitor: -1; AP ELISA ortho: -9; Ecoli tolC: 62*; PLAP act: 1.4

How did COc1ccc(N2C(=O)/C(=C/c3ccc(Br)o3)SC2=S)cc1 do in these assays?
HePTP inhibitor: 51*

Results for COCCCn1c(-c2ccc(Cl)cc2)n[nH]c1=S ?
E coli WT exp: 0; PLAP act: 1.8

How did O=C(Nc1ncn[nH]1)c1ccc(Cl)c(S(=O)(=O)N2CCCCCC2)c1 do in these assays?
E coli WT exp: -20; PLAP act: 2.1*

Results for Cc1[nH]n2c(=O)c3c(nc2c1-c1ccc(Cl)cc1)CCC3 ?
E coli WT exp: -5; HePTP inhibitor: -1; AP ELISA ortho: 11; Ecoli tolC: 100*; PLAP act: 1.1

Results for N#Cc1ccc(CSc2nnc(-c3cccs3)n2-c2ccccc2)cc1 ?
E coli WT exp: -26; HePTP inhibitor: -2; AP ELISA ortho: -1; Ecoli tolC: 74*; PLAP act: 1.1

How did O=C(Nc1ccc(NC(=O)c2ccc(Cl)c(S(=O)(=O)N3CCOCC3)c2)cc1)c1ccccc1 do in these assays?
HePTP inhibitor: -22

Results for COc1ccccc1N1CCN(C(c2ccccc2Cl)c2nnnn2C(C)(C)C)CC1 (centres undefined) ?
E coli WT exp: -11; HePTP inhibitor: 8; AP ELISA ortho: 18; Ecoli tolC: 63*; PLAP act: 1.6

Results for CCOC(=O)c1c(NC(=O)C(CC)Oc2ccccc2)sc(C(=O)N(CC)CC)c1C (centres undefined) ?
HePTP inhibitor: -17

Results for C=CCNC(=O)c1ccc(-c2ccc(Cl)cc2Cl)o1 ?
HePTP inhibitor: -20

What do the screens show for `Nc1nc2n(n1)C1(CCCCC1)C1=C(CCCC1)N2`?
E coli WT exp: 0; HePTP inhibitor: -12; AP ELISA ortho: 6; Ecoli tolC: -3; PLAP act: 2.1*

Results for CCOC(=O)N1CCN(CC(=O)Nc2c(C(=O)OC)[nH]c3ccc(Cl)cc23)CC1 ?
E coli WT exp: 0; HePTP inhibitor: -5; AP ELISA ortho: -21; Ecoli tolC: 86*; PLAP act: 1.6

How did Cc1c(C(=O)N2CCc3ccccc3C2)sc2nc(-c3ccccc3)cn12 do in these assays?
E coli WT exp: -14; Ecoli tolC: 67*; PLAP act: 1.3

Results for Cc1cc(C)cc(CC2CC(=O)N(c3ccc(C)cc3Br)C2=O)c1 (centres undefined) ?
HePTP inhibitor: 4

What do the screens show for `O=C(CN1CCN(Cc2ccccc2F)C1=O)NCc1ccco1`?
E coli WT exp: 5; PLAP act: 2*

How did COC(=O)c1ccc(/C=C2\SC(=S)N(NC(=O)c3ccccc3C)C2=O)cc1 do in these assays?
HePTP inhibitor: 4

How did CC(=O)c1c(C)[nH]c(C(=O)OCC(=O)N2CCN(S(=O)(=O)c3ccc(C)cc3C)CC2)c1C do in these assays?
E coli WT exp: 1; PLAP act: 2*

Results for O=C(O)c1ccc(Cl)c(-c2ccc(C=C3C(=O)c4ccccc4C3=O)o2)c1 ?
HePTP inhibitor: 104*

How did CCOc1ccc(-c2nc(C#N)c(NCc3ccc4c(c3)OCO4)o2)cc1 do in these assays?
E coli WT exp: -11; HePTP inhibitor: 5; AP ELISA ortho: 10; Ecoli tolC: -2; PLAP act: 1.2

How did COC(=O)c1ccccc1NC(=O)CN(c1ccc(C)cc1)S(=O)(=O)c1ccc(SC)cc1 do in these assays?
HePTP inhibitor: -1

What do the screens show for `CCCCOC(=O)CSc1nnc(-c2ccc(Cl)cc2Cl)o1`?
E coli WT exp: 11; HePTP inhibitor: 2; AP ELISA ortho: 7; Ecoli tolC: 73*; PLAP act: 1.1

How did COc1ccccc1Cc1nc(-c2ccc(Br)o2)no1 do in these assays?
E coli WT exp: 6; HePTP inhibitor: -1; AP ELISA ortho: 17; Ecoli tolC: 61*; PLAP act: 1

Results for Cc1cc(N2CCN(c3cccc(C(F)(F)F)c3)CC2)n2ncnc2n1 ?
E coli WT exp: 2; HePTP inhibitor: -1; AP ELISA ortho: 4; Ecoli tolC: -9; PLAP act: 1

What do the screens show for `Cc1cc(C)cc(Nc2cc(=O)n(C3CCCCC3)c(=O)[nH]2)c1`?
E coli WT exp: -14; HePTP inhibitor: 2; AP ELISA ortho: -8; Ecoli tolC: 83*; PLAP act: 0.9

What do the screens show for `O=C(O)c1cc(-c2ccc(/C=N/Nc3ccc([N+](=O)[O-])cn3)o2)ccc1Cl`?
HePTP inhibitor: 12

How did COc1ccc(C2C(C#N)=C(N)Oc3c2sc2ccccc32)c(OC)c1 (centres undefined) do in these assays?
HePTP inhibitor: 4

Results for Nc1ccc(S(=O)(=O)O)c2cccc(O)c12 ?
HePTP inhibitor: 103*

What do the screens show for `COc1ccc(C(=O)NNC(=O)CSc2nnc(COc3ccccc3)n2C)cc1`?
E coli WT exp: 9; PLAP act: 2*

What do the screens show for `Cc1ccc(-c2nc(N)sc2-c2ccc([N+](=O)[O-])cc2)cc1`?
HePTP inhibitor: -21

Results for O=C(NCCSc1c[nH]c2ccccc12)c1ccco1 ?
E coli WT exp: 11; HePTP inhibitor: 4; AP ELISA ortho: 8; Ecoli tolC: -7; PLAP act: 0.8

Results for COc1cc(NC(=O)c2cccs2)c(OC)cc1Br ?
HePTP inhibitor: 10

What do the screens show for `Cc1cc2c(cc1C)NC(c1nc3ccccc3[nH]1)C1=C(CC(C)(C)CC1=O)N2` (centres undefined)?
E coli WT exp: -3; PLAP act: 1.1

How did O=C1NN(c2ccc(F)c(Cl)c2)C(=O)/C1=C\c1ccco1 do in these assays?
HePTP inhibitor: 99*

Compound activity deposited in PubChem by several laboratories.
